From ChEMBL document CHEMBL3525945, “Metabolic switching of BILR 355 in the presence of ritonavir. II. Uncovering novel contributions by gut bacteria and aldehyde oxidase” (Drug Metab Dispos, 2012)

How the values were obtained:
[1] = target: T1, Cytochrome P450 2B6 (Homo sapiens, UniProt P20813); experiment: Activity at recombinant CYP2B6 (unknown origin) expressed in baculovirus-infected insect cells assessed as enzyme-mediated drug depletion at 1 to 10 uM by LC-MS/MS analysis in presence of NADPH; format: ADME
T1 sequence (P20813 whole entry): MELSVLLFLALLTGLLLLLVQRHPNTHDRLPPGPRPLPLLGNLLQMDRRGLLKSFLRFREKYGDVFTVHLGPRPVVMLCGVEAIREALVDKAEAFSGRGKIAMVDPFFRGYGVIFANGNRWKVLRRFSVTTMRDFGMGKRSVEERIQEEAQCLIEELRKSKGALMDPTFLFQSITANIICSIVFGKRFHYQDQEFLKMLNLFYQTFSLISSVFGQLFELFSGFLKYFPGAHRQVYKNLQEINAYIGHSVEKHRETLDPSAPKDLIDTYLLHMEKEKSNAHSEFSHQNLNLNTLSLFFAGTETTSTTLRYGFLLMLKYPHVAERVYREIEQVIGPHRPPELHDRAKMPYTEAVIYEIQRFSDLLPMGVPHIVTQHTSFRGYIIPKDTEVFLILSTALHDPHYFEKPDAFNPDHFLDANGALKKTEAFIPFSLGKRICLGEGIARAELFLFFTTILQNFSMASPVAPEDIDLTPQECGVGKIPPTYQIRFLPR
In short: (§1)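 BILR 402 (1 or 10 μM) with baculovirus/insect-cell recombinant CYPs, levels scaled to average liver content (1A2 2, 2A6 1, 2B6 0.1, 2C9 1.5, 2C19 1.5, 2D6 0.3, 3A4 5 pmol/mL). Buffer 0.1 M potassium phosphate, 5 mM MgCl2, pH 7.4; 2.5 mM NADPH; 37 °C. Non-transfected insect microsomes served as controls. Aliquots taken 0.5–30 min and acetonitrile-quenched; depletion measured by LC-MS/MS with isotope-labelled internal standard.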

[2] = target: Cytochrome P450 2C19 (Homo sapiens, UniProt P33261); experiment: Activity at recombinant CYP2C19 (unknown origin) expressed in baculovirus-infected insect cells assessed as enzyme-mediated drug depletion at 1 to 10 uM by LC-MS/MS analysis in presence of NADPH; format: ADME; in short: as §1
Chain of Cytochrome P450 2C19 (P33261 whole entry): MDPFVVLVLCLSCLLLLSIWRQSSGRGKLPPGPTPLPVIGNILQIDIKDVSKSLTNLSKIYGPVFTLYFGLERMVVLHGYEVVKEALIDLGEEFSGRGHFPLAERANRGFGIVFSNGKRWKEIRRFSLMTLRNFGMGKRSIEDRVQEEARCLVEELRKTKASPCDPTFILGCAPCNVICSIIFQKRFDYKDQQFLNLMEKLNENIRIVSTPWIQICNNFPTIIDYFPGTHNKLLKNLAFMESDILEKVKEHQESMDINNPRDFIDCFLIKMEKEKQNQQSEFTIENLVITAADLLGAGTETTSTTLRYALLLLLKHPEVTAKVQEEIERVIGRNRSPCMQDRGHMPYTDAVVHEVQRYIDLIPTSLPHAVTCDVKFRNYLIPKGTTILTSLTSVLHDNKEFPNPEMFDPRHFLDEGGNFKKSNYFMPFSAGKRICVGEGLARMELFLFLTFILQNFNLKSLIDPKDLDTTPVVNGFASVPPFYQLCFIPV

[3] = Drug metabolism in human liver S9 fraction assessed as BILR355 formation at 10 uM by LC-MS/MS analysis in absence of NADPH; format: ADME; details: s9, 10 µM
In short: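 BILR 402 (10 μM final) was incubated with human liver S9 or cytosol (1 mg/mL protein) in 0.05 M potassium phosphate pH 7.4 at 37 °C. Runs were done with or without 2.5 mM NADPH. Samples at 10, 20, 30 and 60 min were quenched in nevirapine/acetonitrile, filtered and analysed by LC-MS/MS; duplicate.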

[4] = target: T2, Aldehyde oxidase (Homo sapiens, UniProt Q06278); experiment: Drug metabolism in human liver cytosol assessed as intrinsic clearance for high affinity low capacity site aldehyde-oxidase-mediated BILR516 metabolite formation measured per mg protein after 10 mins by Eadie-Hofstee plot analysis; format: ADME, tissue-based
T2 sequence (Q06278 whole entry): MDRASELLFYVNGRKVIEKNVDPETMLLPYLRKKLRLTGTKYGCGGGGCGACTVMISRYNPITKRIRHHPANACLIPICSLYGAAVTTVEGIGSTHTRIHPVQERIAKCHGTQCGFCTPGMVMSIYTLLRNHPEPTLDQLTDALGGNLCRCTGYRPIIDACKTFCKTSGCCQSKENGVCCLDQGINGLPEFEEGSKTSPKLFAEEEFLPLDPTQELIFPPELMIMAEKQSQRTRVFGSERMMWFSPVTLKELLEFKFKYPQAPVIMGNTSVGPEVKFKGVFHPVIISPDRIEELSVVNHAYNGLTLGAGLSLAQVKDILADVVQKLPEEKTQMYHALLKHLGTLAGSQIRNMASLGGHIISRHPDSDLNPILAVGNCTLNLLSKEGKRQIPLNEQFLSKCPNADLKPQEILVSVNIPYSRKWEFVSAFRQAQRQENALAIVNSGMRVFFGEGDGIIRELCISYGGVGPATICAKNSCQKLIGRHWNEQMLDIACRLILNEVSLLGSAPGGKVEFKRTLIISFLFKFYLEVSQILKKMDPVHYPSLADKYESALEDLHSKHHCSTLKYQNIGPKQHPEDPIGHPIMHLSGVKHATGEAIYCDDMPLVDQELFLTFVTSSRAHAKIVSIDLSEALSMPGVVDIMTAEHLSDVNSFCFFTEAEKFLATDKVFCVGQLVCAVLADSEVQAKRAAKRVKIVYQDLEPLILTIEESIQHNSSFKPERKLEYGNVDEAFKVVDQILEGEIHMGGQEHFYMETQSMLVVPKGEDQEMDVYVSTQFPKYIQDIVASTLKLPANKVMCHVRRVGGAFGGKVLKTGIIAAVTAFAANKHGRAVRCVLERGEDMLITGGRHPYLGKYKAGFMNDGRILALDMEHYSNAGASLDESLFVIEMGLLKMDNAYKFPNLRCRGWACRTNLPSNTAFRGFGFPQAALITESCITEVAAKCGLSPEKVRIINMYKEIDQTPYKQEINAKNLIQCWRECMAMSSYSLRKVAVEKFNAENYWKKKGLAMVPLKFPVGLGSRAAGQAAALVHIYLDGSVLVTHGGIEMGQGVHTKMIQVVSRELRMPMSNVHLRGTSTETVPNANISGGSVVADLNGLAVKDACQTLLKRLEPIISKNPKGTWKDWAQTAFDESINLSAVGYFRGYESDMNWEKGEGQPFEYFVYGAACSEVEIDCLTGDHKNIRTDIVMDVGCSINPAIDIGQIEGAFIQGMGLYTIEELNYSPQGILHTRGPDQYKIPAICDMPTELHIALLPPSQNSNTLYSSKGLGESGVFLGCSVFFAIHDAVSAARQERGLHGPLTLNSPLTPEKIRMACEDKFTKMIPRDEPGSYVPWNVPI
In short: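 Human liver cytosol (0.1 mg/mL) was incubated with BILR 402 at 12 concentrations, 0.061–125 μM, for 10 min at 37 °C in 0.05 M potassium phosphate pH 7.4 without NADPH, within the linear range for protein and time. […] Apparent Km and Vmax were derived from the kinetic data.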

**Q.** Which results are given for `CCN1c2ncc(CCOc3ccnc4ccccc34)cc2C(=O)N(C)c2cccnc21`?
**A.** Drug metabolism [1]: metabolite_not_detected; Drug metabolism [2]: metabolite_not_detected; Drug metabolism [3]: metabolite_not_detected; CLHH [4]: 437 µL/min/mg
